Source: ChEMBL document CHEMBL4014308, “Amphiphilic Tobramycin-Lysine Conjugates Sensitize Multidrug Resistant Gram-Negative Bacteria to Rifampicin and Minocycline” (J Med Chem, 2017)
Active and inactive are the calls of the source. No cut-off for these calls is given here.

Tests used:
Pseudomonas aeruginosa [1] = assay: Bactericidal activity against Pseudomonas aeruginosa PAO1 at antibacterial MIC after 2 hrs; assay type: functional
Method in brief: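 Time-kill with P. aeruginosa PAO1. A 0.5 McFarland suspension was diluted 1:50 in LB broth and exposed to agent in PBS (pH 7.2) at 1/2×, 1×, 2× or 4× MIC at 37 °C for 6 h. Samples at 0, 10, 30, 60, 90, 120, 240 and 360 min were serially diluted in PBS, plated on LB agar, and colonies counted after 20 h at 37 °C.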

Pseudomonas aeruginosa [2] = assay: Potentiation of gentamicin-induced antibacterial activity against Pseudomonas aeruginosa PAO1 at 4 ug/ml after 18 hrs by checkerboard assay; assay type: functional
Method in brief: (§1)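 Checkerboard in Mueller-Hinton broth: antibiotic serially diluted along one axis and adjuvant along the other (10 × 7 matrix). Inoculum from a 0.5 McFarland saline suspension diluted 1:50 in MHB; 18 h at 37 °C, then plate read. MIC is the lowest concentration with no growth. FIC of each agent is its concentration in a no-growth well divided by its MIC alone; FIC index is the sum of both. FIC index ≤0.5 counts as synergy.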

Pseudomonas aeruginosa [3] = assay: Synergistic antibacterial activity against Pseudomonas aeruginosa PAO1 after 18 hrs in presence of rifampicin by checkerboard assay; assay type: functional; details: PAO1, 18 h
Method in brief: (§2)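 Checkerboard in MHB: antibiotic diluted along one axis and adjuvant along the other (10 × 7 matrix). Inoculum was a 1:50 dilution in MHB of a 0.5 McFarland saline suspension; incubated 18 h at 37 °C. Each FIC = concentration in the no-growth well divided by the MIC alone; FIC index = sum of both FICs. ≤0.5 synergy, 0.5–4 no interaction, ≥4 antagonism.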

Acinetobacter baumannii [4] = assay: Synergistic antibacterial activity against multidrug-resistant Acinetobacter baumannii AB030 after 18 hrs in presence of minocycline by checkerboard assay; assay type: functional; details: AB030, 18 h
Method in brief: (§3)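 Checkerboard in MHB with a 10 × 7 matrix: antibiotic serially diluted along one axis, adjuvant along the other. Inoculum was a 1:50 dilution of a 0.5 McFarland suspension, incubated 18 h at 37 °C and read on a plate reader. Each FIC is the concentration in a no-growth well divided by the MIC alone; FIC index is their sum, with ≤0.5 taken as synergy.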

Pseudomonas aeruginosa [5] = assay: Potentiation of minocycline-induced antibacterial activity against multidrug/extremely drug-resistant/colistin-resistant Pseudomonas aeruginosa isolate 91433 assessed as fold reduction in minocycline MIC at 4 ug/ml after 18 hrs by checkerboard assay relative to control; assay type: functional
Method in brief: (§4)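 Checkerboard in Mueller-Hinton broth, 10 × 7 matrix, with the adjuvant held at 4 µg/mL. Inoculum from a 0.5 McFarland suspension diluted 1:50; 18 h at 37 °C. Antibiotic MIC (lowest concentration with no growth) with adjuvant is compared with the antibiotic MIC alone, giving a fold reduction.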

Klebsiella pneumoniae = assay: Synergistic antibacterial activity against multidrug-resistant Klebsiella pneumoniae 116381 after 18 hrs in presence of minocycline by checkerboard assay; assay type: functional; details: Klebsiella pneumoniae, 116381, 18 h
Method in brief: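 Checkerboard in Mueller-Hinton broth: antibiotic serially diluted along one axis and adjuvant along the other (10 × 7 matrix). Inoculum was overnight culture set to 0.5 McFarland in saline, then diluted 1:50 in broth. Incubated 18 h at 37 °C. MIC was the lowest concentration with no growth. FIC index is the sum of both FICs (combination concentration ÷ MIC alone); ≤0.5 counted as synergy.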

Pseudomonas aeruginosa [6] = assay: Disruption of proton motive force in Pseudomonas aeruginosa PAO1 cytoplasmic membrane assessed as repression of bacterial swimming motility after 20 hrs; assay type: functional
Method in brief: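 Swim plates of 0.3% agar with tryptone 5 g/L and NaCl 2.5 g/L, agent mixed into the medium and plates dried 2 h. PAO1 at 1.0 McFarland in 0.85% saline was point-inoculated at the center, and plates incubated 20 h at 37 °C before swim diameter was imaged.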

Enterobacter cloacae = assay: Potentiation of minocycline-induced antibacterial activity against multidrug-resistant Enterobacter cloacae 117029 at 4 ug/ml after 18 hrs by checkerboard assay; assay type: functional; method in brief: as §1
Acinetobacter baumannii [7] = assay: Potentiation of minocycline-induced antibacterial activity against multidrug-resistant Acinetobacter baumannii 110193 at 4 ug/ml after 18 hrs by checkerboard assay; assay type: functional; method in brief: as §1
Acinetobacter baumannii [8] = assay: Synergistic antibacterial activity against multidrug-resistant Acinetobacter baumannii AB027 after 18 hrs in presence of minocycline by checkerboard assay; assay type: functional; details: AB027, 18 h; method in brief: as §3
Pseudomonas aeruginosa [9] = assay: Potentiation of minocycline-induced antibacterial activity against multidrug/extremely drug-resistant/colistin-susceptible Pseudomonas aeruginosa isolate 100036 assessed as fold reduction in minocycline MIC at 4 ug/ml after 18 hrs by checkerboard assay relative to control; assay type: functional; method in brief: as §4
Pseudomonas aeruginosa [10] = assay: Potentiation of rifampicin-induced antibacterial activity against multidrug/extremely drug-resistant/colistin-susceptible Pseudomonas aeruginosa isolate 100036 assessed as fold reduction in rifampicin MIC at 4 ug/ml after 18 hrs by checkerboard assay relative to control; assay type: functional; method in brief: as §4
Acinetobacter baumannii [11] = assay: Potentiation of minocycline-induced antibacterial activity against multidrug-resistant Acinetobacter baumannii AB030 at 4 ug/ml after 18 hrs by checkerboard assay; assay type: functional; method in brief: as §1
Acinetobacter baumannii [12] = assay: Potentiation of minocycline-induced antibacterial activity against multidrug-resistant Acinetobacter baumannii AB027 at 4 ug/ml after 18 hrs by checkerboard assay; assay type: functional; method in brief: as §1
Pseudomonas aeruginosa [13] = assay: Potentiation of ceftazidime-induced antibacterial activity against Pseudomonas aeruginosa PAO1 at 4 ug/ml after 18 hrs by checkerboard assay; assay type: functional; method in brief: as §1
[14] = Toxicity in Galleria mellonella assessed as survival rate at 200 mg/kg for 4 days relative to control; assay type: organism-based; details: in vivo
Method in brief: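 Galleria mellonella larvae, about 250 mg each, were used within 7 days of delivery. Compound alone was injected at 100 and 200 mg/kg with no bacterial challenge, ten larvae per group. Larvae were kept at 37 °C and survival was scored over 96 h.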

Pseudomonas aeruginosa [15] = assay: Potentiation of rifampicin-induced antibacterial activity against Pseudomonas aeruginosa PAO1 at 4 ug/ml after 18 hrs by checkerboard assay; assay type: functional; method in brief: as §3
Staphylococcus aureus = assay: Antibacterial activity against methicillin resistant Staphylococcus aureus ATCC 33592 after 18 hrs by microtiter dilution assay; assay type: functional; details: ATCC 33592, 18 h
Method in brief: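 Broth microdilution following CLSI guidelines. An overnight culture was adjusted to 0.5 McFarland in saline, then diluted 1:50 in Mueller-Hinton broth. This inoculum was added in equal volume to 2-fold serial dilutions of agent in MHB and incubated 18 h at 37 °C. MIC was the lowest concentration with no visible growth.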

Pseudomonas aeruginosa [16] = assay: Synergistic antibacterial activity against Pseudomonas aeruginosa PAO1 after 18 hrs in presence of minocycline by checkerboard assay; assay type: functional; details: PAO1, 18 h; method in brief: as §2
Pseudomonas aeruginosa [17] = assay: Potentiation of amikacin-induced antibacterial activity against Pseudomonas aeruginosa PAO1 at 4 ug/ml after 18 hrs by checkerboard assay; assay type: functional; method in brief: as §1
Enterococcus faecalis = assay: Antibacterial activity against Enterococcus faecalis ATCC 29212 after 18 hrs by microtiter dilution assay; assay type: functional; details: ATCC 29212, 18 h
Method in brief: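 Broth microdilution per CLSI. Overnight culture adjusted to 0.5 McFarland in saline, diluted 1:50 in Mueller-Hinton broth, and added to an equal volume of 2-fold serial compound dilutions in MHB. Incubated 18 h at 37 °C. MIC taken as the lowest concentration with no visible growth.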

Which results are given for `Cl.Cl.Cl.Cl.Cl.Cl.Cl.NCCCC[C@H](N)C(=O)N(CCCCCCCCCCCCO[C@@H]1[C@@H](O[C@H]2O[C@H](CO)[C@@H](O)[C@H](N)[C@H]2O)[C@H](N)C[C@H](N)[C@H]1O[C@H]1O[C@H](CN)[C@@H](O)C[C@H]1N)Cc1c2ccccc2c(Cl)c2ccccc12`?
Activity (Pseudomonas aeruginosa [1]): Active; fractional inhibitory concentration index (FICI) (Pseudomonas aeruginosa [2]): 1.125; MIC (Pseudomonas aeruginosa [3]): 1 µg/mL; MIC (Acinetobacter baumannii [4]): 16 µg/mL; fold change (FC) (Pseudomonas aeruginosa [5]): 128; MIC (Klebsiella pneumoniae): 16 µg/mL; Activity (Pseudomonas aeruginosa [6]): Dose-dependent effect; fractional inhibitory concentration index (FICI) (Enterobacter cloacae): 0.062; fractional inhibitory concentration index (FICI) (Acinetobacter baumannii [7]): 0.63; MIC (Acinetobacter baumannii [8]): 1 µg/mL; fold change (FC) (Pseudomonas aeruginosa [9]): 32; fold change (FC) (Pseudomonas aeruginosa [10]): 128; fractional inhibitory concentration index (FICI) (Acinetobacter baumannii [11]): 0.375; fractional inhibitory concentration index (FICI) (Acinetobacter baumannii [12]): 0.258; fractional inhibitory concentration index (FICI) (Pseudomonas aeruginosa [13]): 0.563; survival at 96 h [14]: 100%; fractional inhibitory concentration index (FICI) (Pseudomonas aeruginosa [15]): 0.094; MIC (Staphylococcus aureus): 8 µg/mL; MIC (Pseudomonas aeruginosa [16]): 1 µg/mL; fractional inhibitory concentration index (FICI) (Pseudomonas aeruginosa [17]): 1.063; MIC (Enterococcus faecalis): 16 µg/mL
